# Rows were chosen to be rich in hits. Some 2.9% of all compounds tested hit in one or more screens of this group.
# DUSP1 inh – human dual specificity phosphatase 1 inhibition. P28562. inhibition, %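 (compounds tested at a single concentration somewhere between 10 and 100 µM)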. AID 374. 65,000 compounds, 0.15% hits. recombinant MKP-1, OMFP hydrolysis fluorescence;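 active means inhibition above about 50%, limit read from the data; inconclusive means inhibition over screen mean plus 3 SD, below that limit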
# E coli RNAP – blocks E. coli RNA polymerase transcription; P0A8V2; fluorescence transcription assay; inhibition, %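 (tested at 10 µM)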; 62,000 compounds, 0.2% hits; AID 559; in the data active means inhibition above about 20%
# Cdc25B inh – human M-phase inducer phosphatase 2 inhibition; inhibition, %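 (compounds tested at 10 µM final in the well)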; P30305; recombinant Cdc25B, OMFP fluorescence Ex485/Em525; 65,000 compounds, 0.1% hits; in the data active means inhibition above about 50%
# Hsp90 block – displaces geldanamycin probe from tumor Hsp90 | P07900 | NCI-N417 lysate Hsp90, Cy3B-geldanamycin FP displacement | inhibition, % at 30 µM | 64,000 compounds, 0.35% hits | AID 429;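 active means inhibition above 50%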
# Ecoli tolC – growth inhibitors of E. coli BW25113 tolC mutant; OD615; growth inhibition, % at 10 µM (by protocol); 65,000 compounds, 2.2% hits;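 active means growth inhibition at or above a cutoff equal to the mean over every tested compound plus 3 SD, cut at about 60% in these data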;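 further: growth measured after 20 h incubation at 37 °C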
#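 Assay system: tolC-deleted E. coli BW25113. Medium: kanamycin-containing LB broth (50 µg/mL). Dosing: 10 µM final, single dose. Timing: bacterial growth with compound for 20 h at 37 °C. Detection: A615 absorbance measurement. Read-out basis: growth inhibition in percent.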
# BAP1 inh – blocks human BAP1 ubiquitin-AMC hydrolysis | recombinant BAP1, Ub-AMC hydrolysis fluorescence kinetic; active compounds read low | calls only at 20 µM | 72,000 compounds, 0.48% hits | AID 436;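 active means activity remaining at or below 50% of control, provided the compound also passes the data quality filters; inactive means the rest, including low values that fail the filters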
# Hits are given with their value; - = inactive; ? = inconclusive; . = no result given; + = active, no number.
SMILES,DUSP1 inh,E coli RNAP,Cdc25B inh,Hsp90 block,Ecoli tolC,BAP1 inh
CCCN(CCC)C(=O)c1cc(-c2ccc(C)cc2)nc2ccccc12,.,.,.,.,.,-
c1csc(-c2noc(COc3ccc4c(c3)CCCC4)n2)c1,-,-,-,-,61.4,.
CCOC(=O)C1CCCN(c2ncnc3c2cnn3-c2ccc(Cl)cc2)C1 (stereo not drawn),-,-,-,-,73,-
CCCc1noc2c1/C(=N\O)CC(CC(C)SCC)C2 (stereo not drawn),-,-,-,-,-,-
N#C/C(=C\c1ccc(O)c(O)c1)C(=O)NCCc1ccccc1,.,.,.,83.2,.,-
Cc1ccc(C(=O)c2ccc(N3CCCCC3)c(F)c2)cc1C,.,.,.,.,.,-
Oc1c(CN2CCc3ccccc3C2)cc(Cl)c2cccnc12,-,-,-,-,64,-
O=C(Nc1nc(-c2cc3ccccc3oc2=O)cs1)c1ccccc1Cl,.,.,.,.,.,-
CCN(CC)C(=O)CSc1nc2ccccc2c(=O)n1CC1CCCCC1,-,-,-,-,-,-
COc1cc(C2C(C(=O)OC3CCCC3)=C(C)NC3=C2C(=O)CCC3)cc(OC)c1O (stereo not drawn),.,.,.,.,.,-
O=C1c2ccccc2-c2onc3c(N4CCCC4)cc(Nc4ccccc4)c1c23,.,.,.,.,.,-
O=C(CCC(=O)OCC(=O)c1ccc(Br)cc1)Nc1ccccc1Cl,.,.,.,.,.,-
O=C(NC1=NCCS1)c1ccc(OCC2CCCO2)cc1 (stereo not drawn),-,-,55,-,-,-
CCCn1c2ccccc2c2nc3ccccc3nc21,-,-,-,-,69.0,-
Cc1c(C(=O)N2CCCCC2)oc2ccc(S(=O)(=O)N3CC(C)CC(C)C3)cc12 (stereo not drawn),-,-,-,-,90.9,-
CCOc1ccc(-c2[nH]ncc2-c2ccc(OC)c(OC)c2)c(O)c1,-,.,-,-,-,-
CSc1ccccc1NC(=O)c1nn2c(c1Br)NC(c1ccc(Br)o1)CC2C(F)(F)F (stereo not drawn),.,.,.,.,.,-
Cc1ccc(C)c(S(=O)(=O)C(C#N)c2nc3ccccc3nc2N2CCCC2)c1 (stereo not drawn),-,-,-,-,-,-
O=C(CCc1nc(-c2ccccc2F)no1)Nc1ccc(Oc2ccccc2)cc1,-,-,-,-,81.2,-
Oc1cccc(Nc2nc(NCC3CCCO3)c3ccccc3n2)c1 (stereo not drawn),-,-,-,-,94,-
O=C(CCn1c(=O)oc2ccccc21)N1CCN(c2ccccc2F)CC1,-,-,-,-,-,-
O=c1oc2cc(OCc3ccc(F)cc3)c(Cl)cc2c2c1CCCC2,.,.,.,.,.,-
CCOc1ccc(NS(=O)(=O)c2ccc(SC)cc2)cc1,-,-,-,-,73,-
N#Cc1ccc(-c2ccco2)nc1SCC(=O)c1ccc(Cl)cc1,-,21,-,-,-,.
CCCCCCCCCCCCCCSCC(=O)O,.,.,.,-,.,+
SMILES,DUSP1 inh,E coli RNAP,Cdc25B inh,Hsp90 block,Ecoli tolC,BAP1 inh
O=C(CCn1c(=O)oc2ccccc21)N1CCN(C(c2ccccc2)c2ccccc2)CC1,-,-,-,-,63.7,-
S=C(c1ccc(-c2ccccc2Cl)o1)N1CCOCC1,-,-,-,-,-,-
O=S(=O)(NC1CCc2ccccc21)c1ccc(S(=O)(=O)N2CCCC2)cc1 (stereo not drawn),-,-,-,92,-,-
CCn1c(SCC(=O)c2ccc(F)cc2)nnc1-c1ccoc1C,-,-,-,-,-,-
CCOC(=O)c1cc2sccc2n1CC(=O)N1CCCc2ccccc21,-,-,-,-,100.0,-
CCOC(=O)N1CCN(c2nc(-c3ccc(F)cc3)cs2)CC1,-,.,-,-,92,-
Cc1ccc2cc(C(c3nnnn3C3CCCC3)N3CCN(c4ccccc4)CC3)c(=O)[nH]c2c1 (stereo not drawn),-,-,-,-,-,-
Cc1ccsc1C(=O)Nc1nnc(-c2ccco2)o1,-,-,-,-,98.2,-
Cc1csc(SCC(=O)Nc2nc(-c3ccccc3)cs2)n1,-,-,-,-,91.1,-
O=C(C1CCCCC1)N1CCC(c2nc3c(nnn3Cc3c(F)cccc3Cl)c(=O)[nH]2)CC1,-,-,-,-,89,-
CC1CN(c2oc(COc3ccc(Cl)cc3Cl)nc2C#N)CC(C)O1 (stereo not drawn),-,-,-,-,81,-
CCc1cc2c(=O)c(-c3ccc4c(c3)OCO4)coc2cc1OC,.,.,.,.,.,-
CCn1c(CSc2nnc(-c3cccnc3)n2-c2ccccc2C)nc2cc(C(=O)O)ccc21,-,-,-,145.4,-,-
CCOC(=O)N1CCN(C(=O)c2oc3ccc(S(=O)(=O)N4CCCCC4)cc3c2C)CC1,-,-,-,-,-,-
Cc1ccc(C)c(Cc2cc([N+](=O)[O-])ccc2C)c1,.,.,.,.,.,-
Clc1ccc(C2=Nn3c(nnc3-c3cccc(Br)c3)SC2)cc1,.,.,.,.,.,-
CC1CCCN(S(=O)(=O)c2ccc(C(=O)Nc3nnc(-c4ccccc4Cl)o3)cc2)C1 (stereo not drawn),-,-,-,-,100,-
CCn1c(SCC(=O)c2ccc(O)c(O)c2)nnc1-c1ccccc1OC,-,-,-,67.1,.,-
CCCN(CCC)c1nc2ccccc2nc1C(C#N)C(=O)OCCOC (stereo not drawn),-,-,-,-,80.2,-
O=C(NCCc1ccccc1)/C(=N\O)c1ccccc1,-,-,-,-,-,-
O=C(Nc1ccc(C23CC4CC(CC(Cl)(C4)C2)C3)cc1)c1ccc(F)cc1,.,.,.,.,.,-
COC(=O)c1ccccc1NC(=O)c1ccc2c(c1)OCCO2,-,-,-,-,89.4,-
CC(=O)c1c(C)n([O-])c2cc(C)ccc2[n+]1=O,-,-,-,-,91,-
O=C1c2ccccc2-c2onc3ccc(NCc4ccco4)c1c23,-,.,-,50,-,-
Cc1occc1C(=O)NC(C)C1CCCO1 (stereo not drawn),-,-,-,-,-,-
SMILES,DUSP1 inh,E coli RNAP,Cdc25B inh,Hsp90 block,Ecoli tolC,BAP1 inh
CCCN(CCC)C(=O)CSc1nc2ccccc2c(=O)n1C1CCCC1,-,-,-,-,77.3,-
Nc1c(C(O)(C(F)(F)F)C(F)(F)F)ccc2ccccc12,-,-,-,-,-,+
Cc1ccc2cc(C(c3nnnn3C3CCCC3)N(Cc3cccnc3)Cc3ccco3)c(=O)[nH]c2c1 (stereo not drawn),-,-,-,-,65.3,-
CC1=C(C(=O)OCC2CCCCC2)C(c2ccc3c(c2)OCO3)NC(=O)N1 (stereo not drawn),.,.,.,.,.,-
CC(C)(C)n1ncc2c(=O)n(CC(=O)Nc3ccc4c(c3)OCO4)cnc21,-,-,-,-,-,-
CCOC(=O)c1c(C)c(C(=O)Nc2cc(OC)ccc2OC)c(C)n1CC,-,-,-,-,68.0,-
Cc1ccc(OC2=NS(=O)(=O)c3cc([N+](=O)[O-])ccc32)cc1,.,.,.,.,.,-
CC(C)c1ccc(OCc2ccc(C(=O)N3CCN(c4ccccn4)CC3)cc2)cc1,-,-,-,-,86,-
CCc1cc(-c2[nH]ncc2-c2ccc3c(c2)OCO3)c(O)cc1O,-,-,-,95.8,100.0,-

# Screens: PubChem BioAssay, several laboratories
